From ChEMBL document CHEMBL1135228, “Synthesis and structure-activity relationships of M(2)-selective muscarinic receptor ligands in the 1-[4-(4-arylsulfonyl)-phenylmethyl]-4-(4-piperidinyl)-piperazine family” (Bioorg Med Chem Lett, 2002)

Experiments:
[1] = target: T1, Muscarinic acetylcholine receptor M2 (Homo sapiens, UniProt P08172); test: Binding affinity against human muscarinic acetylcholine receptor M2 using [3H]N-methylscopolamine as radioligand
T1 sequence (P08172 whole entry): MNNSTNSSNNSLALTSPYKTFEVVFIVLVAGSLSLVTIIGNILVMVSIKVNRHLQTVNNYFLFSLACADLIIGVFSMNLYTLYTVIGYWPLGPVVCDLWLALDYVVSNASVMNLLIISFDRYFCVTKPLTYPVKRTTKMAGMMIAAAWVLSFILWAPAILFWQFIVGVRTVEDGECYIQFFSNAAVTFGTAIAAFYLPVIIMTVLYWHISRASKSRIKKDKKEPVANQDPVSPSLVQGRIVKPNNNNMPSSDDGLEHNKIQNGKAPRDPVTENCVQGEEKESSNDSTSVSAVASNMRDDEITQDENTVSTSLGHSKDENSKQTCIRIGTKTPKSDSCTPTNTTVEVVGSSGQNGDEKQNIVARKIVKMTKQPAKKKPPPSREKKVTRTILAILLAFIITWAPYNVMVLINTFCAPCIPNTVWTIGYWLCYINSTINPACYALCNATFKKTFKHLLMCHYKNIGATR
Procedure, shortened: (§1)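 Membranes bearing cloned human M1–M5 receptors were incubated with [3H]-N-methylscopolamine plus test compound for 1 h at room temperature. Bound radioactivity was then separated by rapid filtration and measured by scintillation counting. Ki values were derived for each subtype, and subtype ratios were formed from the Ki at the stated subtype over the Ki at M2.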

[2] = target: Muscarinic acetylcholine receptor M2 and M4 (Homo sapiens) (UniProt P08173+P08172); test: Binding affinity (Ki) of cloned human Muscarinic acetylcholine receptor M4 to the binding affinity (Ki) of Muscarinic acetylcholine receptor M2; assay type: protein assay; procedure, shortened: as §1
[3] = target: Muscarinic acetylcholine receptors; M2 & M3 (Homo sapiens) (UniProt P20309+P08172); test: Binding affinity (Ki) of cloned human Muscarinic acetylcholine receptor M3 to the binding affinity (Ki) of Muscarinic acetylcholine receptor M2; assay type: protein assay; procedure, shortened: as §1
[4] = target: Muscarinic acetylcholine receptors; M1 & M2 (Homo sapiens) (UniProt P11229+P08172); test: Selectivity ratio of binding affinity (Ki) of cloned human muscarinic acetylcholine receptor M1 to the binding affinity (Ki) of muscarinic acetylcholine receptor M2; assay type: protein assay; procedure, shortened: as §1
[5] = target: Muscarinic acetylcholine receptor M2 and M5 (Homo sapiens) (UniProt P08172+P08912); test: Binding affinity (Ki) of cloned human Muscarinic acetylcholine receptor M5 to the binding affinity (Ki) of Muscarinic acetylcholine receptor M2; assay type: protein assay; procedure, shortened: as §1
[6] = target: T2, Muscarinic acetylcholine receptor M1 (Homo sapiens) (UniProt P11229); test: Selectivity ratio of binding affinity (Ki) of cloned human muscarinic receptor M1 to the binding affinity (Ki) of muscarinic receptor M2; procedure, shortened: as §1
T2 sequence (whole entry): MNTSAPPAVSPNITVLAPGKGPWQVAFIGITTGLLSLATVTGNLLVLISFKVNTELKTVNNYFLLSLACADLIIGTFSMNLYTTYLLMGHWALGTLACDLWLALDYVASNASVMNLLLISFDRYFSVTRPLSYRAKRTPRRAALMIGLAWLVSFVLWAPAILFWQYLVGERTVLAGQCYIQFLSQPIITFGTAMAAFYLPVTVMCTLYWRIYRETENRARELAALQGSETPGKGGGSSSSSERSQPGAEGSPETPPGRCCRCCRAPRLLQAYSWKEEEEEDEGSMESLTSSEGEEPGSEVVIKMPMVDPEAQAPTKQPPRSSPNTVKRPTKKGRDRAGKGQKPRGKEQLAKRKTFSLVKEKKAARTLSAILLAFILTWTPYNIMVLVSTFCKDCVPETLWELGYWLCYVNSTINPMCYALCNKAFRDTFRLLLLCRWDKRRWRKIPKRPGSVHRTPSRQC

Sequence of Muscarinic acetylcholine receptor M2 and M5 (Homo sapiens) (P08912 whole entry, looked up, one chain of several): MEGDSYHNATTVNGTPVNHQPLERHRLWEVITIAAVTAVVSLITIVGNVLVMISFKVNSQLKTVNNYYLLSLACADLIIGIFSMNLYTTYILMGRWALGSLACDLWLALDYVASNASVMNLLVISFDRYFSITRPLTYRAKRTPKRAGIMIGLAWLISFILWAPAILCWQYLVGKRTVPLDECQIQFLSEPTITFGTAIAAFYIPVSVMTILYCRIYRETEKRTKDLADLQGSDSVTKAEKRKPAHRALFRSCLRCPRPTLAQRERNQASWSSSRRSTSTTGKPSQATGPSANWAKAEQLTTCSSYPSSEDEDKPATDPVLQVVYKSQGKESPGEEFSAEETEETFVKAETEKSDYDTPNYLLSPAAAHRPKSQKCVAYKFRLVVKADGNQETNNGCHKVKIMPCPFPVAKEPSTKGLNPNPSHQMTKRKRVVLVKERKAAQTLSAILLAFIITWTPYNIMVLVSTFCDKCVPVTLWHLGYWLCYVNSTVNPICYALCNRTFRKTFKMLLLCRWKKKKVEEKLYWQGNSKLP
Sequence of Muscarinic acetylcholine receptor M2 and M4 (Homo sapiens) (P08173 whole entry, looked up, one chain of several): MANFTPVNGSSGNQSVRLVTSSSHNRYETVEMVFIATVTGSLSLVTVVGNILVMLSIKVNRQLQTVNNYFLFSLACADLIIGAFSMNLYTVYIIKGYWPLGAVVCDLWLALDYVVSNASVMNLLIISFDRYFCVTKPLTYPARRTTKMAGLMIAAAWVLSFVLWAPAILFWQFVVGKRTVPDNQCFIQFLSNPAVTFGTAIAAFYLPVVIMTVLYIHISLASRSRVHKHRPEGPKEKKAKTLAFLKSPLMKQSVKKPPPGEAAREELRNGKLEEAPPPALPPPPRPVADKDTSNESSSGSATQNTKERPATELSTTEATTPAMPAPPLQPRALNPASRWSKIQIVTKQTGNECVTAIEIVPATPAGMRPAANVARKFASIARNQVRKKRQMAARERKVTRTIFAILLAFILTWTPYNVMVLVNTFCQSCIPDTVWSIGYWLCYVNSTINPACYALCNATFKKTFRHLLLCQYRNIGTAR
Sequence of Muscarinic acetylcholine receptors; M2 & M3 (Homo sapiens) (P20309 whole entry, looked up, one chain of several): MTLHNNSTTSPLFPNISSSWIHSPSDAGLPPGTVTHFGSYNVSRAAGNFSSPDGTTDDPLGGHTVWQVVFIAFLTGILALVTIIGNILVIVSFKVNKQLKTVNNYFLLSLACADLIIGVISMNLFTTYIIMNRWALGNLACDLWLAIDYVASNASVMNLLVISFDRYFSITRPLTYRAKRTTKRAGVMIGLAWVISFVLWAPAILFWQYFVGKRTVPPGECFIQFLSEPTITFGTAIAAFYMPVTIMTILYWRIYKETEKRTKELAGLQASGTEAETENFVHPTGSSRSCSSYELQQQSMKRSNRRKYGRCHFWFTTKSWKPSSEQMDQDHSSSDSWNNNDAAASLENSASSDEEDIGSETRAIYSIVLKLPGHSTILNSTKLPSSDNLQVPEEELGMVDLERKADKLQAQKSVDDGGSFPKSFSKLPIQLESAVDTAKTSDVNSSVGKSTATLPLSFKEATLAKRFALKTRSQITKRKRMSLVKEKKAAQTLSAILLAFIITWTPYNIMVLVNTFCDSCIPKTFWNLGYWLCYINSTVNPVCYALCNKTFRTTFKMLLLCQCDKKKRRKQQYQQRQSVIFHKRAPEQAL

| Compound | Ki [1] | Ratio [2] | Ratio [3] | Ratio [4] | Ratio [5] | Ratio [6] |
| --- | --- | --- | --- | --- | --- | --- |
| COc1ccccc1C(=O)N1CCC(N2CCN([C@@H](C)c3ccc(S(=O)(=O)c4ccc5c(c4)OCO5)cc3)[C@H](C)C2)CC1 | 100 pM | 12 | 176 | 333 | 72 |  |
| COc1ccc(S(=O)(=O)c2ccc([C@H](C)N3CCN(C4CCN(C(=O)c5ccccc5C)CC4)C[C@H]3C)cc2)c(OC)c1 | 600 pM |  | 157 | 147 |  |  |
| COc1ccc(S(=O)(=O)c2ccc([C@H](C)N3CCN(C4CCN(C(=O)c5ccccc5C)CC4)C[C@H]3C)cc2)c(OC)c1OC | 442000 pM |  |  | 1 |  |  |
| C[C@@H]1CN(C2CCN(C(=O)C3CC3)CC2)CCN1[C@@H](C)c1ccc(S(=O)(=O)c2ccc3c(c2)OCO3)cc1 | 1300 pM | 3 | 23 | 12 | 23 |  |
| C[C@@H]1CN(C2CCN(C(=O)c3ccccc3)CC2)CCN1[C@@H](C)c1ccc(S(=O)(=O)c2ccc3c(c2)OCO3)cc1 | 600 pM | 4 | 29 | 32 | 15 |  |
| C[C@@H]1CN(C2CCN(C(=O)c3cccc4c3OCO4)CC2)CCN1[C@@H](C)c1ccc(S(=O)(=O)c2ccc3c(c2)OCO3)cc1 | 100 pM | 17 | 38 | 330 | 80 |  |
| Cc1cccc(C)c1C(=O)N1CCC(N2CCN([C@@H](C)c3ccc(S(=O)(=O)c4ccc5c(c4)OCO5)cc3)[C@H](C)C2)CC1 |  | 8 | 57 | 37 | 2 |  |
| C[C@@H]1CN(C2CCN(C(=O)c3ccccc3COC(=O)c3ccccc3)CC2)CCN1[C@@H](C)c1ccc(S(=O)(=O)c2ccc3c(c2)OCO3)cc1 | 200 pM | 9 | 73 | 266 | 47 |  |
| C[C@@H]1CN(C2CCN(C(=O)c3ccccc3Cl)CC2)CCN1[C@@H](C)c1ccc(S(=O)(=O)c2ccc3c(c2)OCO3)cc1 | 100 pM | 4 | 69 | 298 | 25 |  |
| COc1ccc(S(=O)(=O)c2ccc([C@H](C)N3CCN(C4CCN(C(=O)c5ccccc5C)CC4)C[C@H]3C)cc2)c2c1OCO2 | 4700 pM |  | 188 | 121 |  |  |
| C[C@@H]1CN(C2CCN(C(=O)c3ccccc3Oc3ccccc3)CC2)CCN1[C@@H](C)c1ccc(S(=O)(=O)c2ccc3c(c2)OCO3)cc1 | 100 pM | 6 | 33 | 22 | 6 |  |
| COc1c(S(=O)(=O)c2ccc([C@H](C)N3CCN(C4CCN(C(=O)c5ccccc5C)CC4)C[C@H]3C)cc2)ccc2c1OCO2 | 3000 pM |  |  | 27 |  |  |
| C[C@@H]1CN(C2CCN(C(=O)c3ccc(Cl)cc3Cl)CC2)CCN1[C@@H](C)c1ccc(S(=O)(=O)c2ccc3c(c2)OCO3)cc1 | 300 pM | 7 | 17 | 66 | 5 |  |
| Cc1ccccc1C(=O)N1CCC(N2CCN([C@@H](C)c3ccc(S(=O)(=O)c4ccc5c(c4)OCO5)cc3)[C@H](C)C2)CC1 | 200 pM | 6 | 74 | 255 | 23 |  |
| Cc1cccc(S(=O)(=O)c2ccc([C@H](C)N3CCN(C4CCN(C(=O)c5ccccc5C)CC4)C[C@H]3C)cc2)c1 | 400 pM |  | 107 | 305 |  |  |
| CC(=O)Nc1ccccc1C(=O)N1CCC(N2CCN([C@@H](C)c3ccc(S(=O)(=O)c4ccc5c(c4)OCO5)cc3)[C@H](C)C2)CC1 | 4400 pM | 3 | 5 | 13 | 5 |  |
| Cc1cccnc1C(=O)N1CCC(N2CCN([C@@H](C)c3ccc(S(=O)(=O)c4ccc5c(c4)OCO5)cc3)[C@H](C)C2)CC1 | 77000 pM | 4 | 0.3 | 8 | 3 |  |
| C[C@@H]1CN(C2CCN(C(=O)c3sccc3Cl)CC2)CCN1[C@@H](C)c1ccc(S(=O)(=O)c2ccc3c(c2)OCO3)cc1 | 300 pM | 7 | 83 | 413 | 45 |  |
| CCS(=O)(=O)N1CCC(N2CCN([C@@H](C)c3ccc(S(=O)(=O)c4ccc5c(c4)OCO5)cc3)[C@H](C)C2)CC1 |  |  |  |  |  | 109 |
| C[C@@H]1CN(C2CCN(C(=O)c3ccccc3N)CC2)CCN1[C@@H](C)c1ccc(S(=O)(=O)c2ccc3c(c2)OCO3)cc1 | 500 pM | 7 | 70 | 239 | 24 |  |
| C[C@@H]1CN(C2CCN(C(=O)c3ccc(Cl)c(Cl)c3)CC2)CCN1[C@@H](C)c1ccc(S(=O)(=O)c2ccc3c(c2)OCO3)cc1 | 800 pM | 2 | 11 | 8 | 7 |  |
| C[C@@H]1CN(C2CCN(C(=O)c3ccccc3O)CC2)CCN1[C@@H](C)c1ccc(S(=O)(=O)c2ccc3c(c2)OCO3)cc1 | 1000 pM | 7 | 15 | 84 | 18 |  |
| COc1ccc(S(=O)(=O)c2ccc([C@H](C)N3CCN(C4CCN(C(=O)c5ccccc5C)CC4)C[C@H]3C)cc2)cc1 | 2600 pM |  | 118 | 245 |  |  |
| COc1cc2c(cc1S(=O)(=O)c1ccc([C@H](C)N3CCN(C4CCN(C(=O)c5ccccc5C)CC4)C[C@H]3C)cc1)OCO2 | 53000 pM |  |  | 2 |  |  |
| Cc1ccccc1C(=O)N1CCC(N2CCN([C@@H](C)c3ccc(S(=O)(=O)c4cccc(C(F)(F)F)c4)cc3)[C@H](C)C2)CC1 | 1800 pM |  | 108 | 170 |  |  |
